ChEMBL document CHEMBL3621120, “Discovery of ((4-(5-(Cyclopropylcarbamoyl)-2-methylphenylamino)-5-methylpyrrolo[1,2-f][1,2,4]triazine-6-carbonyl)(propyl)carbamoyloxy)methyl-2-(4-(phosphonooxy)phenyl)acetate (BMS-751324), a Clinical Prodrug of p38α MAP Kinase Inhibitor” (J Med Chem, 2015)
Converted amounts (≈) assume the structure as drawn.

Tests used:
[1] = Stability in pH 1.1 solution assessed as half-life at 37 degC; assay type: physicochemical
[2] = Solubility of the compound in pH 1.2 solution at room temperature; assay type: physicochemical
[3] = Solubility of the compound in pH 6.7 solution at room temperature; assay type: physicochemical
Rattus norvegicus [4] = assay: Cmax in Sprague-Dawley rat assessed as plasma BMS-582949 level at 1 mg/kg, po dose equivalent to BMS-582949 after 24 hrs by LC/MS/MS method; assay type: ADME, organism-based; set-up: dose 1 mg/kg, route oral; conditions: in vivo
Rattus norvegicus [5] = assay: Cmax in Sprague-Dawley rat assessed as plasma BMS-582949 level at 100 mg/kg, po dose equivalent to BMS-582949 after 24 hrs by LC/MS/MS method; assay type: ADME, organism-based; set-up: dose 100 mg/kg, route oral; conditions: in vivo
Rattus norvegicus [6] = assay: AUC in Sprague-Dawley rat assessed as plasma BMS-582949 level at 1 mg/kg, po dose equivalent to BMS-582949 after 24 hrs by LC/MS/MS method; assay type: ADME, organism-based; set-up: time < 24 hr, dose 1 mg/kg, route oral; conditions: in vivo
Cynomolgus monkey [7] = assay: AUC in cynomolgus monkey assessed as plasma BMS-582949 level at 30 mg/kg, po dose equivalent to BMS-582949 after 24 hrs by LC/MS/MS method; assay type: ADME, organism-based, Macaca fascicularis; set-up: time < 24 hr, dose 30 mg/kg, route oral; conditions: in vivo
Method in brief: (§1)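 Three overnight-fasted male cynomolgus monkeys (4.2-5.2 kg) given prodrug by oral gavage at 10 or 30 mg/kg, 5 mL/kg methocel suspension, one-week washout between doses. Femoral artery blood pre-dose and 0.25-24 h post-dose; plasma (centrifuged 4 °C) stored -20 °C and analysed by LC/MS/MS for parent.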

Cynomolgus monkey [8] = assay: Bioavailability in cynomolgus monkey assessed as plasma BMS-582949 level at 30 mg/kg, po dose equivalent to BMS-582949 after 24 hrs by LC/MS/MS method; assay type: ADME, organism-based, Macaca fascicularis; conditions: in vivo; method in brief: as §1
Rattus norvegicus [9] = assay: Inhibition of LPS-induced TNFalpha level in Lewis rat at 0.03 to 10 mg/kg, po dose equivalent to BMS-582949 dosed 1 hr before LPS challenge and measured 90 mins post LPS challenge by ELISA method; assay type: functional
Method in brief: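 Male Lewis rats (200-250 g) dosed orally 1 h before IP injection of 10ug E. coli O111:B4 LPS in 1.0 mL sterile saline; prodrug as suspension in 0.75% Methocel, 0.1% Tween 80, parent in PEG 300, controls given vehicle. Blood taken 90 min after LPS; serum TNF measured by ELISA; ED50 expressed as parent equivalent.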

[10] = target: Alkaline phosphatase, placental type (Homo sapiens, UniProt P05187); assay: Stability assessed as human placental ALP-mediated drug degradation by measuring compound remaining level in pH 7.5 tris buffer at 10 uM incubated for 1 hr by LC/MS/MS method; assay type: ADME; conditions: read-out: Stability
Chain of Alkaline phosphatase, placental type (P05187 whole entry): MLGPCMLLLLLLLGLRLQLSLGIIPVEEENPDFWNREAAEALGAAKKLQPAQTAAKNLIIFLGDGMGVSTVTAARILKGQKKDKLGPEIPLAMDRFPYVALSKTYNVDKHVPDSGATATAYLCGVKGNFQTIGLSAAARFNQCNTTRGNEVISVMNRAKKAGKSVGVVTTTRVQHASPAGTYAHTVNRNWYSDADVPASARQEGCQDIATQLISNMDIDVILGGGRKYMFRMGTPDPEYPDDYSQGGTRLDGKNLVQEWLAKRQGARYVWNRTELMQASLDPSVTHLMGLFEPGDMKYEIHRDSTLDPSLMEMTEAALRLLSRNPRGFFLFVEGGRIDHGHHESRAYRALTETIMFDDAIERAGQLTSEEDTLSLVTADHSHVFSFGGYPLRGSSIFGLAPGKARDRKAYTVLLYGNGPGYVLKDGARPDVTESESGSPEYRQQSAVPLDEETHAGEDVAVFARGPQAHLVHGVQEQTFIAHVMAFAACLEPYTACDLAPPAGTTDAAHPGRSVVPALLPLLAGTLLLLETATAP
Method in brief: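 Human placental ALP at 1 unit/mL, test compound at 10 µM in 89 mM tris pH 7.5, 37 °C. Run in triplicate, started by adding compound. Aliquots taken at 0, 15, 30 and 60 min and quenched into 10 mM EDTA plus acetonitrile. After centrifugation at 4 °C, percent remaining measured by LC/MS/MS.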

Liver carboxylesterase = target: T1, Liver carboxylesterase (Sus scrofa, UniProt Q29550); assay: Stability assessed as porcine liver esterase-mediated drug degradation by measuring compound remaining level in pH 7.4 potassium phosphate buffer at 10 uM incubated for 0.25 hrs by LC/MS/MS; assay type: ADME, tissue-based; conditions: pig, read-out: Stability
T1 sequence (Q29550 whole entry): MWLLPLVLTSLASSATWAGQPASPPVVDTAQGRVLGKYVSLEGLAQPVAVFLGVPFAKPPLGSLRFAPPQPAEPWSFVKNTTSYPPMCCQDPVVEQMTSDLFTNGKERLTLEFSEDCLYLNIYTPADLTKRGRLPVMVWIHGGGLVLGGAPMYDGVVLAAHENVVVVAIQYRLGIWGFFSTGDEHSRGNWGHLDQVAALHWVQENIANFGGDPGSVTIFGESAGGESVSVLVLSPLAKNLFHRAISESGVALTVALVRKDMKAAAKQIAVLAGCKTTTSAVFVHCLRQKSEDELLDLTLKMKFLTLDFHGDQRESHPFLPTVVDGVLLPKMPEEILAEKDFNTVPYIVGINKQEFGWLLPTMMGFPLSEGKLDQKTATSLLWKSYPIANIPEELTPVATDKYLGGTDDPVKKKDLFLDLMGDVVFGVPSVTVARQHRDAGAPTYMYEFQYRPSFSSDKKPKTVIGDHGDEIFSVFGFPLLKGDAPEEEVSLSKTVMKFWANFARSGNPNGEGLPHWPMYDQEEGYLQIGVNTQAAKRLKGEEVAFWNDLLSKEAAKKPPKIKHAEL
Method in brief: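 Porcine liver esterase with substrate at 10 µM in 89 mM potassium phosphate pH 7.4, 37 °C. Reaction started by adding compound. Aliquots taken at 0, 15, 30 and 60 min and quenched with acetonitrile. After centrifugation at 4 °C, percent remaining quantified by LC/MS/MS.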

Caco-2 = assay: Drug level in apical side of human Caco2 cells incubated at 37 degC for 2 hrs; assay type: ADME, cell-based; conditions: caco-2, 2 h
Method in brief: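 Compounds loaded on apical side of Caco-2 monolayers and incubated at 37 °C for 2 h; prodrug, intermediate and parent measured on apical and basal sides.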

With CCCN(C(=O)OCOC(=O)Cc1ccc(OP(=O)(O)O)cc1)C(=O)c1cn2ncnc(Nc3cc(C(=O)NC4CC4)ccc3C)c2c1C as the molecule, how does the half-life [1] read?
Its half-life is 21 h.

And the solubility [2]?
Its solubility is 100 µg/mL (≈ 144 µM).

What about the solubility [3] of the same molecule?
The solubility was 3030 µg/mL (≈ 4360 µM).

What about the Cmax (Rattus norvegicus [4]) of the same molecule?
The Cmax was 0.4 µM.

What about the Cmax (Rattus norvegicus [5]) of the same molecule?
Its Cmax is 122 µM.

And the AUC (Rattus norvegicus [6])?
Its AUC is 3.1 µM·h.

And the AUC (Cynomolgus monkey [7])?
Its AUC is 96 µM·h.

And the F (Cynomolgus monkey [8])?
The F was 69%.

And the ED50 (Rattus norvegicus [9])?
The ED50 was 0.89 mg.

What about the inhibition (Rattus norvegicus [9]) of the same molecule?
The inhibition was “Dose-dependent effect”.

And the remaining at 1 h, 10 µM [10]?
The remaining at 1 h, 10 µM was 10.9%.

What about the remaining at 0.25 h, 10 µM (Liver carboxylesterase) of the same molecule?
Its remaining at 0.25 h, 10 µM is 100%.

And the Drug uptake (Caco-2)?
The Drug uptake was “Active”.
